Autophagy HCS: alters autophagy in cells. actives 0.98% (n = 190,000). MEF GFP-LC3 puncta imaging; test concentration mostly 10 µM. calls only at 10 µM (by protocol);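 active = percentage of spot-positive cells more than 3 SD above its plate mean, without a fluorescence outlier flag or 80% toxicity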;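 also: spot-positive cell cutoff set from DMSO-treated cells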
bCat nuc transl: modulators of beta-catenin nuclear translocation. HeLa beta-catenin nuclear translocation, immunofluorescence imaging. nuclear translocation activity, % at 5 µM. actives 0.3% (n = 190,000). AID 1665;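 active = nuclear translocation activity above 50% at 5 µM, with a well cell count of 50 or more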;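 also: per-cell ratio of nuclear to cytoplasmic median beta-catenin stain intensity; plate controls were DMSO negative control for no effect and GSK-3 inhibitor IX positive control for full effect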
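test system = HeLa cells, endogenous beta-catenin | dosing = single 5 µM dose plus 0.02–20 µM confirmation series | times = compound treatment 24 h, 37°C, 5% CO2 | technique = beta-catenin immunofluorescence imaging with DAPI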
Dynein transport: dynein cargo transport inhibition; 3617.4 mouse cells, GR-EGFP nuclear translocation imaging; test concentration mostly 20 µM; stimulated with dexamethasone, 1 µM; stronger effect = lower value; z-score, hits read low; actives 0.47% (n = 220,000);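 active = plate z-score of nuclear minus cytoplasmic receptor signal below a set negative limit, without overly bright fluorescence or cell loss, cut at about -3.5 in these data, passing the limit was not always enough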;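 also: z-score of nuclear minus cytoplasmic ring GR-EGFP intensity difference per well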
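Buffer or medium: Induction medium lacking tetracycline, stripped serum | Also added: Dexamethasone agonist, 1.0 µM final, for 30 min | Timing: 48 h induction, 1 h compound, 30 min dex at 37 °C | Detection: Formaldehyde fixation, Hoechst nuclear stain, 10x automated fluorescence imaging | Measure: Nuclear versus cytoplasmic GR-EGFP signal, averaged per well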
Hsp70 activator: transcriptional activators of Hsp70 | HeLa Hsp70 promoter luciferase reporter, luminescence; scaled: vehicle 0, proteasome-inhibitor control 100% | activation, % at 10 µM | actives 0.04% (n = 200,000) | AID 1203;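 active = activation above the mean across all tested compounds plus 3 SD, cutoff set per campaign, cut at about 5.5% in these data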;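 also: 100% = MG132 at 30 µM as the positive control and 0% = DMSO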
MT stabilize HCS: microtubule stabilization, imaging screen; HeLa tubulin immunostaining HCS, 24 h; share of cells brighter than vehicle mean+2SD; actives 0.83% (n = 200,000); % tubulin-high responders, % at 10 µM;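 active = plate Z-score above 3 for both tubulin-high and condensed-nucleus cell shares, with cell loss under 80%, at 10 µM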;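 also: anti alpha tubulin signal scored within the nucleus-defined area of each cell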
* marks the source's active call; other numbers are inactive results. The list is not random: actives were taken first. Their share in the collection is about 2.1%.

`Cc1ccc(-c2csc(NC(=S)NC(=O)/C=C/c3ccco3)n2)cc1` gave Autophagy HCS inactive, bCat nuc transl 31.1, Dynein transport -0.422, Hsp70 activator -0.1 and MT stabilize HCS 31.9*.
CCc1cc2c(=O)n(CCC(C)C)c(=S)[nH]c2s1 was read as Autophagy HCS inactive, bCat nuc transl -0.8, Dynein transport -0.626, Hsp70 activator -0.2 and MT stabilize HCS 2.4.
For COc1cccc(NC(=O)CSc2nc3ccccc3c(=O)n2Cc2cccs2)c1 the results were Autophagy HCS active, bCat nuc transl -1.0, Dynein transport -0.505, Hsp70 activator -0.2 and MT stabilize HCS 2.0.
CCOCCCNCc1ccc(OCCC(C)C)c(OC)c1 was read as Autophagy HCS inactive, bCat nuc transl 0.5, Dynein transport -0.583, Hsp70 activator 0.1 and MT stabilize HCS 2.8.
COC(=O)c1c(C)oc2ccc(N(C(=O)c3ccncc3)S(=O)(=O)c3ccccc3)cc12 was read as Autophagy HCS inactive, bCat nuc transl 0.5, Dynein transport -1.13, Hsp70 activator -0.3 and MT stabilize HCS 1.7.
`COc1ccc(NC(=S)NC(NC(=O)c2cccc(C)c2)C(Cl)(Cl)Cl)c([N+](=O)[O-])c1` (stereo not drawn) gave Autophagy HCS active, bCat nuc transl -1.2, Dynein transport 0.11, Hsp70 activator -0.3 and MT stabilize HCS 2.5.
`COC(=O)[C@@]1(Cc2ccc(F)cc2)[C@H]2c3cc(C(=O)N(C)C)n(Cc4ccccc4)c3C[C@H]2CN1C(=O)c1ccccc1` gave Autophagy HCS inactive, bCat nuc transl -4.7, Dynein transport -0.441, Hsp70 activator -0.1 and MT stabilize HCS 5.8.
`CCOc1cccc2cc(-c3csc(NC(=O)CCC(=O)N4CCC(C)CC4)n3)c(=O)oc12` gave Autophagy HCS active, Dynein transport 1.27, Hsp70 activator -0.4 and MT stabilize HCS 5.7.
Clc1cccc(-c2nnc(SC/C=C/c3ccccc3)n2Cc2ccco2)c1 was read as Autophagy HCS inactive, bCat nuc transl 0.2, Dynein transport -1.27, Hsp70 activator -0.2 and MT stabilize HCS 37.3*.
For Cc1ccc(S(=O)(=O)N2CCCCC2)cc1NC(=O)Cn1c(=O)cnc2ccccc21 the results were Autophagy HCS inactive, bCat nuc transl 0.0, Dynein transport -0.187, Hsp70 activator -0.3 and MT stabilize HCS 2.8.
Screening CCc1ccc(N/C(SC)=C(/C#N)C(N)=O)cc1 returned Autophagy HCS inactive, bCat nuc transl 0.3, Dynein transport -0.721, Hsp70 activator 0.0 and MT stabilize HCS 3.3.
For COc1ccc(-c2nn(-c3ccccc3)cc2C(=O)N2c3ccc(C)cc3C3CN(C)CCC32)cc1 (stereo not drawn) the results were Autophagy HCS active, bCat nuc transl 0.8, Dynein transport 0.507, Hsp70 activator -0.1 and MT stabilize HCS 2.9.
Screening O=C(c1ccc2c(c1)N(Cc1cccc(Cl)c1)C(=O)c1ccccc1S2(=O)=O)N1CCN(c2ccccn2)CC1 returned Autophagy HCS inactive, bCat nuc transl 11.3, Dynein transport 0.512, Hsp70 activator -0.1 and MT stabilize HCS 2.7.
For COc1cc(/C=C/C(=O)c2ccc(Cl)s2)cc(OC)c1O the results were Autophagy HCS inactive, Dynein transport -4*, Hsp70 activator 0.3 and MT stabilize HCS 2.8.
`O=C(CN1CCN(Cc2ccccc2)CC1)NC(=O)NCc1ccco1` gave Autophagy HCS inactive, bCat nuc transl -1.3, Dynein transport -0.453, Hsp70 activator -0.3 and MT stabilize HCS 2.5.
Screening CC(/C=N/NC(=O)CN1CCN(Cc2ccc(Cl)cc2)CC1)=C\c1ccco1 returned Autophagy HCS inactive, bCat nuc transl -2.1, Dynein transport 0.274, Hsp70 activator -0.3 and MT stabilize HCS 3.3.
`COc1ccc(CN(C(C)=O)c2cccc(C)c2C)cc1` gave Autophagy HCS inactive, bCat nuc transl 10.3, Dynein transport 0.511, Hsp70 activator 0.2 and MT stabilize HCS 43.0*.
For O=C(/C=C/c1ccco1)NC(=S)Nc1ccc(N2CCCC2)cc1 the results were Autophagy HCS inactive, bCat nuc transl -4.3, Dynein transport 0.0397, Hsp70 activator -0.2 and MT stabilize HCS 13.1*.
For COc1cc(C=O)ccc1Oc1nc(Nc2ccc(F)cc2F)nc(N2CCOCC2)n1 the results were Autophagy HCS inactive, bCat nuc transl -2.1, Dynein transport 1.34, Hsp70 activator 0.1 and MT stabilize HCS 2.8.
Screening Clc1ccc2nc(N3CCNCC3)nc(-c3ccccc3)c2c1 returned Autophagy HCS inactive, bCat nuc transl 4.2, Dynein transport 2.9, Hsp70 activator -0.3 and MT stabilize HCS 5.6.
CCCCN(CC)C(=O)CSc1nc2c(sc(=S)n2-c2ccc(OCC)cc2)c(=O)[nH]1 was read as Autophagy HCS inactive, bCat nuc transl -1.3, Dynein transport -0.808, Hsp70 activator -0.2 and MT stabilize HCS 5.2.
For COc1ccc(-n2c(C)cc(C(=O)CN3C(=O)C(=O)N(Cc4ccccc4)C3=O)c2C)cc1 the results were Autophagy HCS inactive, bCat nuc transl 6.4, Dynein transport -0.953, Hsp70 activator -0.4 and MT stabilize HCS 12.8*.
CCCN(CCC)S(=O)(=O)c1ccc(C(=O)OCCN2C(=O)c3cccc4c(N5CCOCC5)ccc(c34)C2=O)cc1 was read as Autophagy HCS active, bCat nuc transl 2.9, Dynein transport inactive, Hsp70 activator 0.2 and MT stabilize HCS 3.2.
Screening Cc1cc(C)c(C#N)c(SCC(=O)C2CC2)n1 returned bCat nuc transl 0.3 and Dynein transport -0.813.
For COCCCN1C(=O)c2[nH]nc(-c3ccccc3O)c2C1c1cccc(Cl)c1 (stereo not drawn) the results were Autophagy HCS active, bCat nuc transl -4.5, Dynein transport 0.0471, Hsp70 activator 0.1 and MT stabilize HCS 36.2*.
`Cn1c(=O)[nH]c(=O)c2c1nc(NC1CCCCC1)n2CC(=O)NC1CCCCC1` gave Autophagy HCS active, Dynein transport 0.00807, Hsp70 activator -0.2 and MT stabilize HCS 3.3.
`COc1ccc(CNC[C@@H](CCCCN(C)Cc2ccc(OC)cc2)N2C[C@H](c3ccccc3)N(CCc3ccc(Cl)c(Cl)c3)C(=O)C2=O)cc1` gave Autophagy HCS active, bCat nuc transl inconclusive, Dynein transport 4.11, Hsp70 activator 0.2 and MT stabilize HCS 40.0.
`Cc1c(C(=O)OCCOC(C)C)[nH]c2c1C(=O)CC(c1ccco1)C2` (stereo not drawn) gave Autophagy HCS inactive, bCat nuc transl 118.1*, Dynein transport -0.406, Hsp70 activator 0.6 and MT stabilize HCS 6.5.
Screening O=C(/C=C/c1cccc([N+](=O)[O-])c1)Nc1ccc(Cl)cn1 returned Autophagy HCS inactive, bCat nuc transl 2.8, Dynein transport 0.661, Hsp70 activator 0.3 and MT stabilize HCS 10.1*.
For C=CCOc1ccc(/C(O)=C2\C(=O)C(=O)N(CCN(C)C)C2c2cccs2)cc1 (stereo not drawn) the results were Autophagy HCS active, bCat nuc transl -3.4, Dynein transport 1.75, Hsp70 activator -0.1 and MT stabilize HCS 2.3.
For Cc1ccc(Cl)cc1NC1=C/C(=N\S(=O)(=O)c2cccs2)c2ccccc2C1=O the results were Autophagy HCS inactive, Dynein transport -0.554, Hsp70 activator 0.3 and MT stabilize HCS 32.8*.

High-throughput results deposited in PubChem by several laboratories.
